Measurements gathered from unrelated publications.
Each line is one published result; the experiments were not run side by side.
Read-out: cell growth or viability

With `Oc1ccc(Nc2nc(-c3ccc(Cl)cc3)cs2)cc1` the IC50 was 10300 nM (WM35; MTS; 48 h).
With `COc1ccc(-c2ccc(-c3ccc(C(=N)N)nc3)s2)cc1` the GI50 was 1800 nM (UACC-257; SRB).
With `COc1ccc(C2=Nn3c(NN=C4C(=O)Nc5ccc(OC)cc54)nnc3SC2)cc1` the inhibition was 16% (SNB-75; SRB; 10 µM).
For `COc1cccc(-c2cn(-c3cc(=O)oc4ccc(Br)cc34)nn2)c1`, the CC50 was 10300 nM (CCRF-CEM; 48 h).
`O=C(N/N=C/c1c(O)ccc2ccccc12)c1cc(-c2ccc3ccccc3c2)n[nH]1` has an IC50 of 37000 nM (WM35; MTS; 24 h).
For `COc1cc(Nc2nccc(-c3cnn4nc(OC)ccc34)n2)cc(C(F)(F)F)c1`, the IC50 was 270 nM (RKO; ATP luminescence).
`COc1ccc(/C=C\c2cc(OC)c(OC)c(OC)c2)cc1O` gave a CC50 of 36 nM (CCRF-CEM; 48 h).
The GI50 of `COc1ccc(-c2ccc(-c3ccc(C(=N)N)nc3)s2)cc1Cl` is reported as 1430 nM (SNB-75; SRB).
`CC(C)C[C@H](NC(=O)[C@H](Cc1ccccc1)NC(=O)c1cnccn1)B(O)O` gave an IC50 of 8.6 nM (EPLC-272H; ATP luminescence).
